Results of several laboratories.
Each line is one published result; the experiments were not run side by side.
Target: Calcium/calmodulin-dependent protein kinase type II subunit delta (CAMK2D, Homo sapiens, UniProt Q13557)

With `O=C(Nc1cnn(-c2csc(C(=O)NC3COC3)c2)c1)Nc1c(F)cccc1Cl` the remaining activity was 93.5% (enzyme activity, inhibitor; 5 µM).
The remaining activity of `Cc1ccc(C(=O)Nc2ccc(CN3CCN(C)CC3)c(C(F)(F)F)c2)cc1C#Cc1cnc2cccnn12` is reported as 96% (enzyme activity; 23.5 nM).
With `Cc1ccc(NC(=O)c2ccc(C)c(C(F)(F)F)c2)cc1C#Cc1nn(C2CCC(O)CC2)c2ncnc(N)c12` (stereo not drawn) the remaining signal was 89% (cell-free assay; 10 µM).
For `C[S+]([O-])c1ccc(-c2nc(-c3ccncc3)c(-c3ccc(F)cc3)[nH]2)cc1` (stereo not drawn), the remaining signal was 103% (cell-free assay; 0.5 µM).
The remaining activity of `COc1cc(Cl)c(C(=O)N[C@@H](CN[C@H]2CC[C@@H](N)CC2)Cc2ccc(C#N)cc2)cc1-c1ccc(CN[C@H](C)c2ccc(C)cc2)o1` is reported as 100% (enzyme activity, inhibitor; 1 µM).
For `CCN(CC)CCNC(=O)c1c(C)[nH]c(/C=C2\C(=O)Nc3ccc(F)cc32)c1C`, the inhibition was 92% (enzyme activity, inhibitor; 0.3 µM).
For `CCCCNc1ncc2c(-c3ccc(F)cc3)nn(C[C@H]3CC[C@H](N)CC3)c2n1`, the inhibition was 44.3% (target engagement in cells, inhibitor, chemoproteomics; 20 mM).
`CC/C(=N\NC(=O)NCc1cccc(O)c1)c1ccc(O)c(C)c1O` gave an inhibition of -4.9% (enzyme activity, inhibitor; 0.1 µM).
With `Cc1c(NC(=O)c2cc(C(N)=O)nc3cc(F)ccc23)c(C(F)(F)F)nn1Cc1ccc(C#N)cc1` the remaining binding was 90% (cell-free assay, competition with immobilised ligand; 1 µM).
The remaining signal of `N#CCCc1ccc2c(c1)-c1[nH]c3ccc([N+](=O)[O-])cc3c1CC(=O)N2` is reported as 57.8% (cell-free assay; 0.5 µM).
For `CCOC(=O)c1cc2cc(-c3cc(C(=O)NCc4ccc(C(=O)O)cc4)nn3C)ccc2[nH]1`, the remaining binding was 91% (cell-free assay, competition with immobilised ligand; 0.1 µM).
For `Cc1cc(NC(=O)c2cccc3cc(-c4cccc5[nH]nc(N)c45)ccc23)ccc1F`, the activity vs control was 102% (enzyme activity, inhibitor; 0.1 µM).
With `COc1ccc2c(c1)O[C@H](c1ccc(OC)c(OC)c1)C[C@@H]2NC(=O)C1(c2ccc3c(c2)OC(F)(F)O3)CC1` the remaining binding was 100% (cell-free assay, competition with immobilised ligand; 1 µM).
`CCN(CC)c1ccc(C2=NNC(=O)CC2C)cc1[N+](=O)[O-]` (stereo not drawn) has a remaining activity of 104% (enzyme activity, inhibitor; 10 µM).
With `CSc1cccnc1N1CCN(Cc2nc3ccccc3[nH]2)CC1` the remaining binding was 100% (cell-free assay, competition with immobilised ligand; 1 µM).
`CN1CC(Oc2cnc(C#N)cc2-c2ccn3nc(NC(=O)C4CC4)cc3c2)C1` gave an inhibition of -3% (enzyme activity, inhibitor; 1 µM).
`CNCc1ccccc1-c1csc([C@H](C)Nc2nc(C)nc3cc(OC)c(OC)cc23)c1` has a remaining binding of 97% (cell-free assay, competition with immobilised ligand; 1 µM).
For `Cc1ccc(Nc2nccc(N(C)c3ccc4c(C)n(C)nc4c3)n2)cc1S(N)(=O)=O`, the inhibition was 66% (enzyme activity, inhibitor; 10 µM).
